The source of these data is ChEMBL document CHEMBL4033651, “Exploration of flexible phenylpropylurea scaffold as novel cardiac myosin activators for the treatment of systolic heart failure” (Eur J Med Chem, 2017).

Format in all cases: functional
Experiment [1] has as its system Rattus norvegicus. Kind of experiment: Effect on hemodynamic parameters in Sprague-Dawley rat heart assessed as dPdT max at 4 ug/kg/min (reference value: 4985 to 5214 mmHg/s).
In experiment [2] the test system is Rattus norvegicus. Kind of experiment: Positive inotropic activity in Sprague-Dawley rat heart assessed as left ventricular posterior wall thickness end systole at 16 ug/kg/min for 3 mins by echocardiographic analysis (reference value: 2.07 to 2.46 mm). The essentials: (§1)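 Male Sprague-Dawley rats, seven weeks old, anaesthetised with 1.5 % isoflurane given by nosecone. Compound infused through the right internal jugular vein, used as a central venous line. Left ventricular dimensions measured by echocardiography.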

Experiment [3] has as its system Rattus norvegicus. Kind of experiment: Effect on hemodynamic parameters in Sprague-Dawley rat heart assessed as dPdT max at 2 ug/kg/min (reference value: 5214 mmHg/s).
Experiment [4] relates to Rattus norvegicus. In words: Effect on hemodynamic parameters in Sprague-Dawley rat heart assessed as dPdT max at 8 ug/kg/min (reference value: 4162 to 5214 mmHg/s).
For experiment [5], the system named is Rattus norvegicus. In words: Effect on hemodynamic parameters in Sprague-Dawley rat heart assessed as dPdT min at 8 ug/kg/min (reference value: -5462 to -4611 mmHg/s).
The subject of experiment [6] is Rattus norvegicus. In words: Effect on hemodynamic parameters in Sprague-Dawley rat heart assessed as end-systolic pressure at 2 ug/kg/min (reference value: 97.85 mmHg).
Experiment [7] deals with Rattus norvegicus. Kind of experiment: Effect on hemodynamic parameters in Sprague-Dawley rat heart assessed as end-diastolic pressure at 2 ug/kg/min (reference value: 7.68 mmHg).
The test system of experiment [8] is Rattus norvegicus. In words: Positive inotropic activity in Sprague-Dawley rat heart assessed as heart rate at 4 ug/kg/min for 3 mins by echocardiographic analysis (reference value: 281 to 347 bpm).
Experiment [9] relates to Rattus norvegicus. Kind of experiment: Positive inotropic activity in Sprague-Dawley rat heart assessed as left ventricular internal diameter end diastole at 4 ug/kg/min for 3 mins by echocardiographic analysis (reference value: 5.66 to 7.80 mm). Summed up: as §1
Experiment [10] has as its system Rattus norvegicus. Kind of experiment: Positive inotropic activity in Sprague-Dawley rat heart assessed as ejection fraction at 4 ug/kg/min for 3 mins by echocardiographic analysis (reference value: 67.16 to 85.81%). Summed up: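 Seven-week-old male Sprague-Dawley rats under 1.5 % isoflurane via nosecone. Drug given through a right internal jugular vein central line. Left ventricular fractional shortening and ejection fraction measured by echocardiography with and without sample, expressed as % increase.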

In experiment [11] the test system is Rattus norvegicus. In words: Positive inotropic activity in Sprague-Dawley rat heart assessed as left ventricular internal diameter end systole at 16 ug/kg/min for 3 mins by echocardiographic analysis (reference value: 2.50 to 4.78 mm). The essentials:
as §1

Experiment [12] has as its system Rattus norvegicus. Kind of experiment: Effect on hemodynamic parameters in Sprague-Dawley rat heart assessed as end-diastolic pressure at 4 ug/kg/min (reference value: 7.68 to 9.83 mmHg).
The subject of experiment [13] is Rattus norvegicus. Kind of experiment: Effect on hemodynamic parameters in Sprague-Dawley rat heart assessed as dPdT min at 4 ug/kg/min (reference value: -5462 to -4898 mmHg/s).
The subject of experiment [14] is Rattus norvegicus. Kind of experiment: Effect on hemodynamic parameters in Sprague-Dawley rat heart assessed as heart rate at 4 ug/kg/min (reference value: 260 to 322 bpm).
Experiment [15] has as its system Rattus norvegicus. In words: Effect on hemodynamic parameters in Sprague-Dawley rat heart assessed as dPdT min at 2 ug/kg/min (reference value: -5462 mmHg/s).
Experiment [16] deals with Rattus norvegicus. Kind of experiment: Effect on hemodynamic parameters in Sprague-Dawley rat heart assessed as end-systolic pressure at 4 ug/kg/min (reference value: 94.65 to 97.85 mmHg).
Experiment [17] relates to Rattus norvegicus. Kind of experiment: Effect on hemodynamic parameters in Sprague-Dawley rat heart assessed as heart rate at 2 ug/kg/min (reference value: 322 bpm).
Experiment [18] has as its system Rattus norvegicus. Kind of experiment: Effect on hemodynamic parameters in Sprague-Dawley rat heart assessed as end-systolic pressure at 32 ug/kg/min (reference value: 87.48 mmHg).
Experiment [19] has as its system Rattus norvegicus. In words: Effect on hemodynamic parameters in Sprague-Dawley rat heart assessed as heart rate at 128 ug/kg/min (reference value: 274 bpm).
Experiment [20] concerns Rattus norvegicus. In words: Effect on hemodynamic parameters in Sprague-Dawley rat heart assessed as dPdT min at 32 ug/kg/min (reference value: -4611 mmHg/s).
In experiment [21] the test system is Rattus norvegicus. In words: Effect on hemodynamic parameters in Sprague-Dawley rat heart assessed as dPdT min at 64 ug/kg/min (reference value: -4611 mmHg/s).
Experiment [22] deals with Rattus norvegicus. Kind of experiment: Effect on hemodynamic parameters in Sprague-Dawley rat heart assessed as dPdT max at 64 ug/kg/min (reference value: 4162 mmHg/s).
Experiment [23] relates to Rattus norvegicus. In words: Effect on hemodynamic parameters in Sprague-Dawley rat heart assessed as end-diastolic pressure at 32 ug/kg/min (reference value: 9.64 mmHg).
In experiment [24] the test system is Rattus norvegicus. Kind of experiment: Effect on hemodynamic parameters in Sprague-Dawley rat heart assessed as dPdT min at 128 ug/kg/min (reference value: -4611 mmHg/s).
The subject of experiment [25] is Rattus norvegicus. In words: Effect on hemodynamic parameters in Sprague-Dawley rat heart assessed as dPdT max at 32 ug/kg/min (reference value: 4162 mmHg/s).
Experiment [26] relates to Rattus norvegicus. In words: Effect on hemodynamic parameters in Sprague-Dawley rat heart assessed as heart rate at 32 ug/kg/min (reference value: 274 bpm).
Experiment [27] concerns Rattus norvegicus. In words: Effect on hemodynamic parameters in Sprague-Dawley rat heart assessed as heart rate at 64 ug/kg/min (reference value: 274 bpm).
In experiment [28] the test system is Rattus norvegicus. In words: Effect on hemodynamic parameters in Sprague-Dawley rat heart assessed as end-diastolic pressure at 128 ug/kg/min (reference value: 9.64 mmHg).
The test system of experiment [29] is Rattus norvegicus. Kind of experiment: Effect on hemodynamic parameters in Sprague-Dawley rat heart assessed as end-systolic pressure at 128 ug/kg/min (reference value: 87.48 mmHg).
Experiment [30] concerns Rattus norvegicus. In words: Effect on hemodynamic parameters in Sprague-Dawley rat heart assessed as end-diastolic pressure at 64 ug/kg/min (reference value: 9.64 mmHg).
The subject of experiment [31] is Rattus norvegicus. Kind of experiment: Effect on hemodynamic parameters in Sprague-Dawley rat heart assessed as end-systolic pressure at 64 ug/kg/min (reference value: 87.48 mmHg).
Experiment [32] has as its system Rattus norvegicus. In words: Effect on hemodynamic parameters in Sprague-Dawley rat heart assessed as dPdT max at 128 ug/kg/min (reference value: 4162 mmHg/s).

SMILES strings stand for the structures.

With `COC(=O)N1CCN(Cc2cccc(NC(=O)Nc3ccc(C)nc3)c2F)CC1` [OMECAMTIV MECARBIL], the Activity in the experiment with Rattus norvegicus [1] is given as 6645 mmHg/s; in the experiment on Rattus norvegicus [2] it was 2.77 mm; in the experiment on Rattus norvegicus [3], 6320 mmHg/s; in the experiment on Rattus norvegicus [4], 6143 mmHg/s; in the experiment with Rattus norvegicus [5] it was -5547 mmHg/s; in the experiment on Rattus norvegicus [6], 109.76 mmHg. Moreover, the Activity in the experiment on Rattus norvegicus [7] was 7.65 mmHg; in the experiment with Rattus norvegicus [8], 368 bpm; in the experiment on Rattus norvegicus [9], 6.41 mm; in the experiment on Rattus norvegicus [10], 87.85%; in the experiment on Rattus norvegicus [11], 2.55 mm; with Rattus norvegicus [12], 7 mmHg. Further, the Activity with Rattus norvegicus [13] is given as -6516 mmHg/s; in the experiment on Rattus norvegicus [14], 326 bpm; with Rattus norvegicus [15] it was -6628 mmHg/s; in the experiment on Rattus norvegicus [16] it was 108.85 mmHg; in the experiment on Rattus norvegicus [17], 322 bpm.
For the compound `O=C(NCCCc1ccccc1)NCc1ccccc1`, the Activity was 95.74 mmHg with Rattus norvegicus [18]; 3.03 mm in the experiment on Rattus norvegicus [2]; 4644 mmHg/s in the experiment with Rattus norvegicus [4]; 284 bpm with Rattus norvegicus [19]; -5375 mmHg/s with Rattus norvegicus [20]; -6138 mmHg/s in the experiment on Rattus norvegicus [21]. Also, the Activity in the experiment with Rattus norvegicus [22] is on record as 5382 mmHg/s; in the experiment with Rattus norvegicus [5], -5583 mmHg/s; in the experiment with Rattus norvegicus [23], 12.26 mmHg; with Rattus norvegicus [8], 395 bpm; in the experiment with Rattus norvegicus [9], 5.57 mm; in the experiment with Rattus norvegicus [10] it was 76.44%. Also, the Activity in the experiment on Rattus norvegicus [24] is on record as -6346 mmHg/s; with Rattus norvegicus [25], 4744 mmHg/s; with Rattus norvegicus [11], 1.58 mm; in the experiment on Rattus norvegicus [26], 268 bpm; with Rattus norvegicus [27], 277 bpm; in the experiment on Rattus norvegicus [28] it was 24.12 mmHg. The Activity in the experiment on Rattus norvegicus [29] was 113.24 mmHg; in the experiment with Rattus norvegicus [30] it was 16.85 mmHg; in the experiment on Rattus norvegicus [31] it was 108.41 mmHg; with Rattus norvegicus [32] it was 6146 mmHg/s.
